The values below come from ChEMBL document CHEMBL1687868, “Bioactive compounds from the fern Lepisorus contortus” (J Nat Prod, 2011).

As a reminder, the IC50 is the concentration that inhibits the measured activity by half. High values mean weaker potency in that assay, low ones greater potency in that assay.

Data set [1] is described as follows: Inhibition of TNF-alpha-induced NFkappaB activation in human HEK293 cells after 6 hrs by luciferase reporter gene assay. In kind it is cell-based. Particulars: HEK293, 6 h. (In general: In a reporter assay the amount or activity of a reporter protein is the signal.)
The next data set deals with T1, Aromatase (Homo sapiens, UniProt P11511).
T1 sequence (P11511 whole entry): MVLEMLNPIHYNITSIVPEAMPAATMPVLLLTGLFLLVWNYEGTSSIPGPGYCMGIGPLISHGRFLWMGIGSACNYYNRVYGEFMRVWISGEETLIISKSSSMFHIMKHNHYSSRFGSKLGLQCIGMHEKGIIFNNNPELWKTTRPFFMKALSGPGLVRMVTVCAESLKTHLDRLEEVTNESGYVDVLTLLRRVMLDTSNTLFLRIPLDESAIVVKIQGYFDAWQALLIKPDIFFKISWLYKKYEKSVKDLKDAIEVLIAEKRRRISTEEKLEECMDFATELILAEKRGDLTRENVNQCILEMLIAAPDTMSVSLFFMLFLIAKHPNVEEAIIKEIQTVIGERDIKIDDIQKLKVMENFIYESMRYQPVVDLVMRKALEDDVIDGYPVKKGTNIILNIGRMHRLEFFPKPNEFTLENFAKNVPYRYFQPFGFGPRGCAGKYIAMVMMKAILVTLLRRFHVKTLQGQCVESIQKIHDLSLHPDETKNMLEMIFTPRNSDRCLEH
Description: Inhibition of aromatase preincubated with 2.6 mM NADP+ for 10 mins before substrate addition measured after 30 mins by fluorescence assay. The method, boiled down:
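Compounds preincubated 10 min at 37 °C with NADPH-regenerating system (2.6 mM NADP+, 7.6 mM glucose 6-phosphate, G6PDH, MgCl2, albumin; 50 mM K phosphate pH 7.4). CYP19 with 0.4 µM dibenzylfluorescein then added for 30 min at 37 °C. Stopped with 2 N NaOH and held a further 2 h at 37 °C. Fluorescence read at ex 485/em 530. Five concentrations; three independent experiments in duplicate.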

In a further data set the test system is RAW264.7. Description: Inhibition of NO production in mouse RAW264.7 cells at 20 ug/ml after 30 mins by Griess assay. Particulars: in the assay text read “after 24 hrs” for “after 30 mins”. In kind it is functional, cell-based. The method, boiled down: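 RAW 264.7 cells plated for 24 h. Compound in phenol red-free DMEM added 30 min before LPS (1 µg/mL), then 24 h incubation. Nitrite measured with Griess reagent (1% sulfanilamide, 0.1% N-(1-naphthyl)ethylenediamine in 2.5% H3PO4) at 540 nm, against an NaNO2 standard curve.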
For orientation: The Griess reaction detects nitrite, a stable product of nitric oxide.

In data set [2] the target is T2, Prostaglandin G/H synthase 1 (Ovis aries) (UniProt P05979).
T2 sequence (whole entry): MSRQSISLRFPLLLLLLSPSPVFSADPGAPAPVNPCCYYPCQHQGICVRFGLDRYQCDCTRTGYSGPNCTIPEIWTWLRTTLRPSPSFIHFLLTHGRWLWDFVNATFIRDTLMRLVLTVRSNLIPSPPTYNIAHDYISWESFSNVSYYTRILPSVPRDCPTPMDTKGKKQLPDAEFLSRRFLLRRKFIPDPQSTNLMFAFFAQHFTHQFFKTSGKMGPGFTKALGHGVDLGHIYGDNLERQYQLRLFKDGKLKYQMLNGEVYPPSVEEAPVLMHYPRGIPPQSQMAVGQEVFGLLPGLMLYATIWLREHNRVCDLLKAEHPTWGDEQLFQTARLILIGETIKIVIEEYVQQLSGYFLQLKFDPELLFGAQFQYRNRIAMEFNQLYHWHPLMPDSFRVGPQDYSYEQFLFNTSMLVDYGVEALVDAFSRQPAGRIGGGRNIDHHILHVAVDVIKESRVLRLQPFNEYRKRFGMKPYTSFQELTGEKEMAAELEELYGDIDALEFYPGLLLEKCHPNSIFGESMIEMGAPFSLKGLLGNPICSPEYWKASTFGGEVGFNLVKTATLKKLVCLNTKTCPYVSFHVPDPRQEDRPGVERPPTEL
In words: Inhibition of ovine COX1 assessed as PGE2 formation at 10 ug/ml by LC-MS-MS analysis. A digest of the protocol: (§1)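 COX-1 (ovine) or COX-2 (human), 0.2 µg, activated in Tris-HCl pH 8.0 with hematin (1 µM final) and L-epinephrine (2 mM final). Test solution preincubated 10 min at 37 °C. Reaction started with arachidonic acid (5 µM final), stopped with HCl after 2 min. d4-PGE2 added as internal standard and PGE2 extracted with […] for LC-MS.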

In data set [3] the target is T3, Prostaglandin G/H synthase 2 (Homo sapiens) (UniProt P35354).
T3 sequence (whole entry): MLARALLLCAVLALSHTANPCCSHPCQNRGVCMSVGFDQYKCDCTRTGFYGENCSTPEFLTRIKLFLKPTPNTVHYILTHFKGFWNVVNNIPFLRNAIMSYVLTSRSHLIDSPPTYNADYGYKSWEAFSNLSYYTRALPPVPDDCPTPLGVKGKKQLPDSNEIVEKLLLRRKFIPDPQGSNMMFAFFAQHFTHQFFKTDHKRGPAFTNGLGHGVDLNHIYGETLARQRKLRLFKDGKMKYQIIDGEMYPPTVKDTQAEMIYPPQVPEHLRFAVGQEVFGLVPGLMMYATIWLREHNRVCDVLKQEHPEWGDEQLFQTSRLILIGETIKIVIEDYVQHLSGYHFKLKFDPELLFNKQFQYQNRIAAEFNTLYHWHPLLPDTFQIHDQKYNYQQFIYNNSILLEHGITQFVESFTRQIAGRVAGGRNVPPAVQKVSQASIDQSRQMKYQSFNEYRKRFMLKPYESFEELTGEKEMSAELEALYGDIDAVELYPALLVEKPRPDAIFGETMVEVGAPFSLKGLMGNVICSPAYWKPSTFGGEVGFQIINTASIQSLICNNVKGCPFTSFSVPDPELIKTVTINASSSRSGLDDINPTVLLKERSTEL
Description: Inhibition of human COX2 assessed as PGE2 formation at 10 ug/ml by LC-MS-MS analysis. A digest of the protocol:
as §1

Data set [4] in a line: Cytotoxicity against mouse Hepa-1c1c7 cells assessed as cell growth inhibition at 20 ug/ml after 72 hrs by sulforhodamine B assay. The data set is classed as cell-based. Particulars: hepa-1c1c7, 72 h. A digest of the protocol:
(§2)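 Cells held in medium with 10% heat-inactivated FBS and penicillin/streptomycin/amphotericin B (Hepa1c1c7 in α-MEM; MCF-7 in MEME plus 10 mg/L insulin). Samples added in triplicate, 37 °C, 5% CO2, 72 h. Cells fixed with cold 20% TCA at 4 °C for 30 min, stained with 0.4% sulforhodamine B, dye dissolved in 10 mM Tris pH 10, OD read at 515 nm. Growth given as % of 10% aqueous DMSO control.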
On the technique in general: In SRB staining, fixed cells bind dye roughly in proportion to their protein.

The test system of the next data set is MCF7. In words: Cytotoxicity against human MCF7 cells assessed as cell growth inhibition at 20 ug/ml after 72 hrs by sulforhodamine B assay. In kind it is functional, cell-based. A digest of the protocol: as §2

The structures appear in SMILES notation. Activity calls are given as the source filed them. The calls are words filed in the database; no cut-off is given here.

In turn, `Cc1ccc(S(=O)(=O)N[C@@H](Cc2ccccc2)C(=O)CCl)cc1` [TPCK] yielded an IC50 in data set [1] of 3.76 µM.
Compound `O=C(/C=C/c1ccc(O)c(O)c1)O[C@H]1[C@H](O)[C@@H](CO)O[C@@H](OCCc2ccc(O)c(O)c2)[C@@H]1O[C@@H]1OC[C@](O)(CO)[C@H]1O` returned an IC50 on Aromatase of 26.8 µM. The inhibition result (in the data set with RAW264.7; in data set [2]; in data set [3]) was “inactive” throughout. Also, the Activity result was “Non-toxic” in data set [4] and “Not toxic” in the data set on MCF7.
On Aromatase, `O=C(/C=C/c1ccc(O)c(O)c1)O[C@H]1[C@H](O)[C@@H](O[C@@H]2OC[C@](O)(CO)[C@H]2O)[C@H](OCCc2ccc(O)cc2)O[C@@H]1CO` showed an IC50 of 30.7 µM. Further, the inhibition entry (with RAW264.7; in data set [2]; in data set [3]) was “inactive” each time. The results for the Activity entry (in data set [4]; with MCF7) were “Non-toxic” and “Not toxic”, respectively.
At Aromatase, `O=C(/C=C/c1ccc(O)c(O)c1)OC[C@H]1O[C@@H](OCCc2ccc(O)c(O)c2)[C@H](O)[C@@H](O)[C@@H]1O` [CALCEOLARIOSIDE B] gave an IC50 of 35.3 µM. Further, the inhibition entry (in the data set with RAW264.7; in data set [2]; in data set [3]) was “inactive” each time. The Activity entry is “Non-toxic” in data set [4] and “Not toxic” in the data set with MCF7.
Turning to `COc1c(-c2ccc(O)cc2)oc2cc(O[C@@H]3O[C@H](CO[C@@H]4O[C@@H](C)[C@H](O)[C@@H](O)[C@H]4O)[C@@H](O)[C@H](O)[C@H]3O)cc(O)c2c1=O`, the inhibition result (in the data set on RAW264.7; in data set [2]; in data set [3]) was “inactive” each time. Further, the Activity entry was “Non-toxic” in data set [4] and “Not toxic” with MCF7.
As to `O=C(/C=C/c1ccc(O)c(O)c1)OC[C@H]1O[C@@H](OCCc2ccc(O)c(O)c2)[C@H](O[C@@H]2OC[C@](O)(CO)[C@H]2O)[C@@H](O)[C@@H]1O`, the IC50 at Aromatase came to 32.3 µM. Besides, the inhibition entry (in the data set with RAW264.7; in data set [2]; in data set [3]) was “inactive” throughout. The Activity result in data set [4] is “Non-toxic”; in the data set with MCF7, “Not toxic”.
